We go through six compounds from ChEMBL document CHEMBL1129984, “Synthesis and pharmacological characterization of enantiomerically pure muscarinic agonists: difluoromuscarines” (J Med Chem, 1997).

What is called ED50 is the dose at which the effect has come halfway, by size or by number of responders. Lower therefore signals an effect at a small dose.

Assay [1] relates to Muscarinic acetylcholine receptor M2 (Cavia porcellus). The assay can be described thus: Intrinsic activity was measured as the ratio between the maximum response and the maximum response of muscarine in guinea pig heart at Muscarinic acetylcholine receptor M2.
The target in assay [2] is Muscarinic acetylcholine receptor M3 (Cavia porcellus) (UniProt Q8VH26). Briefly: Muscarinic potency was evaluated on guinea pig bladder at Muscarinic acetylcholine receptor M3 (expressed as -logED50). It counts as functional. Put shortly:
(§1)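 Isolated guinea pig tissues in PSS. Responses are expressed as a percentage of the maximal response in the control curve. Potency is given as pD₂ (−log ED₅₀, the agonist concentration producing 50% of maximal contraction). […] Parallel tissues received only (±)-muscarine to check sensitivity. 6–10 observations, mean ± SEM.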

Assay [3] shares this target. Briefly: Muscarinic potency was evaluated on guinea pig ileum at Muscarinic acetylcholine receptor M3 (expressed as -logED50). It is filed as functional, tissue-based. The gist of the method: as §1
Assay [4] has the same target. The assay can be described thus: Intrinsic adtivitiy was measured by the ratio between the maximum response and the maximum response of muscarine in guinea pig bladder at Muscarinic acetylcholine receptor M3. It counts as functional. The gist of the method: as §1
The target is the same in assay [5]. Briefly: Intrinsic adtivitiy was measured by the ratio between the maximum response and the maximum response of muscarine in guinea pig ileum at Muscarinic acetylcholine receptor M3. It is filed as functional, tissue-based. The gist of the method: as §1
Assay [6] has as its system Muscarinic acetylcholine receptor M2 (Cavia porcellus). Briefly: Muscarinic potency was evaluated on guinea pig heart (force) at Muscarinic acetylcholine receptor M2 (expressed as -logED50).
For assay [7], the species on record is Cavia porcellus. The assay can be described thus: Dissociation constant was evaluated on guinea pig ileum at M3 muscarinic receptor. The gist of the method: (§2)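 Dissociation constants and relative efficacies derived from guinea pig tissue agonist responses by the Furchgott and Bursztyn method.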
The species entered for assay [8] is Cavia porcellus. Briefly: Dissociation constant was evaluated on guinea pig bladder at M3 muscarinic receptor. The gist of the method: as §2
Assay [9] is filed under the species Cavia porcellus. Briefly: Dissociation constant was evaluated on guinea pig heart (force) at M2 muscarinic receptor. The gist of the method: as §2
The target in assay [10] is Muscarinic acetylcholine receptor M3 (Cavia porcellus) (UniProt Q8VH26). The assay can be described thus: Relative efficacy was evaluated on guinea pig bladder at Muscarinic acetylcholine receptor M3. It is filed as functional. The gist of the method: as §2
Sequence of Muscarinic acetylcholine receptor M3 (Cavia porcellus) (Q8VH26 1-587): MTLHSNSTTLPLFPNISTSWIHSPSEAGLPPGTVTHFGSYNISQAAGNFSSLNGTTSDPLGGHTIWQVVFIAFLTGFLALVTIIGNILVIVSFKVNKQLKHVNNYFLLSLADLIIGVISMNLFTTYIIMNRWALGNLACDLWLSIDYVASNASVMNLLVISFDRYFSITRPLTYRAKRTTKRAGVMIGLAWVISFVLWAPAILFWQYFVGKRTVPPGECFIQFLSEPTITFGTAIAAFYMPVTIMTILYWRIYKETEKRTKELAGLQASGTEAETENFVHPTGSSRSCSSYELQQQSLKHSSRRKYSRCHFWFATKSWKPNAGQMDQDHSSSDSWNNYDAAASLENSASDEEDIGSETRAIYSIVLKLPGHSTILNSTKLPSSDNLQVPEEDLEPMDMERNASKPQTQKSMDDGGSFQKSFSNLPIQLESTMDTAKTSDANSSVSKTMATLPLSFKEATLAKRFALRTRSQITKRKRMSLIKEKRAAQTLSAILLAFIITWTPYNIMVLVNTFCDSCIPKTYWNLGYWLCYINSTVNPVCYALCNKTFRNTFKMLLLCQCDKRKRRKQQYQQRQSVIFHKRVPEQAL
The subject of assay [11] is Muscarinic acetylcholine receptor M2 (Cavia porcellus). The assay can be described thus: Muscarinic potency was evaluated on guinea pig heart (rate) at Muscarinic acetylcholine receptor M2.
For assay [12], the target named is T1, Muscarinic acetylcholine receptor M2 (Homo sapiens) (UniProt P08172).
T1 sequence (whole entry): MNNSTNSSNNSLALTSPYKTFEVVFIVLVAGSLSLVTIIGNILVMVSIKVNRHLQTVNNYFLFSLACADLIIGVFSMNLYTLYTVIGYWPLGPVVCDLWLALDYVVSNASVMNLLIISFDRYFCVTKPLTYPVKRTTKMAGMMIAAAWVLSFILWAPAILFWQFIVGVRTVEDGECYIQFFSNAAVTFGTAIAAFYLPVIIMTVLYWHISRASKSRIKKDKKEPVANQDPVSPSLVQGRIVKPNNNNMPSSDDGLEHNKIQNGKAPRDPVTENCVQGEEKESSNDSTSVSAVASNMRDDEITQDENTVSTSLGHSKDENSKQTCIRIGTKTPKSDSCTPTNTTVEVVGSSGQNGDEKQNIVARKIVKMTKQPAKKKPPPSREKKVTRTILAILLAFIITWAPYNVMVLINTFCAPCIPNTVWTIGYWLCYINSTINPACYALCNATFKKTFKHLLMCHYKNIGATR
The assay can be described thus: Relative efficacy was evaluated on guinea pig heart (force) at Muscarinic acetylcholine receptor M2. It is filed as functional. The note with it: Cavia porcellus; target entry is the homologue from another species. The gist of the method:
as §2

For assay [13], the target named is Muscarinic acetylcholine receptor M3 (Cavia porcellus) (UniProt Q8VH26). Briefly: Relative efficacy was evaluated on guinea pig ileum at Muscarinic acetylcholine receptor M3. It counts as functional, tissue-based. The gist of the method:
as §2

For assay [14], the target named is T2, Muscarinic acetylcholine receptor M2 (Rattus norvegicus) (UniProt P10980).
T2 sequence (whole entry): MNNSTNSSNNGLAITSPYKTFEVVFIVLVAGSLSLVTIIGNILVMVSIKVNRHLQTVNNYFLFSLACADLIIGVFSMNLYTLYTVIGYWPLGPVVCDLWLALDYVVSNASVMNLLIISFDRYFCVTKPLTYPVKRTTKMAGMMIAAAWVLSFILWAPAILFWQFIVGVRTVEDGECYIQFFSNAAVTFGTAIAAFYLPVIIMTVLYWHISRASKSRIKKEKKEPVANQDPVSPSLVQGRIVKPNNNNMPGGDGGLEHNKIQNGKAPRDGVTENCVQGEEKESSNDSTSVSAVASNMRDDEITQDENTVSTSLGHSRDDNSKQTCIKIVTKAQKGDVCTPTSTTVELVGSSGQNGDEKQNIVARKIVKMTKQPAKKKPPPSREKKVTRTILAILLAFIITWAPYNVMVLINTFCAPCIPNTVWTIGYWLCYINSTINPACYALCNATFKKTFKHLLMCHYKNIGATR
The assay can be described thus: Muscarinic potency was evaluated at cardiac Muscarinic acetylcholine receptor M2 mediating Bradycardia in the pithed rat (Decrease in heart rate). It counts as functional. Put shortly: (§3)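 Pithed rats, artificially respired at 60 cycles/min, 1 mL/100 g, and equilibrated ≥30 min until heart rate was stable (basal 300 ± 8 beats/min). Agonists in 0.9% saline given iv at 0.1 mL/100 g, with full recovery between single doses. Heart rate measured from the carotid pressure pulse. ED₅₀ read graphically from dose–response curves. 5–9 observations, mean ± SEM.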

The target in assay [15] is T3, Muscarinic acetylcholine receptor M1 (Rattus norvegicus) (UniProt P08482).
T3 sequence (whole entry): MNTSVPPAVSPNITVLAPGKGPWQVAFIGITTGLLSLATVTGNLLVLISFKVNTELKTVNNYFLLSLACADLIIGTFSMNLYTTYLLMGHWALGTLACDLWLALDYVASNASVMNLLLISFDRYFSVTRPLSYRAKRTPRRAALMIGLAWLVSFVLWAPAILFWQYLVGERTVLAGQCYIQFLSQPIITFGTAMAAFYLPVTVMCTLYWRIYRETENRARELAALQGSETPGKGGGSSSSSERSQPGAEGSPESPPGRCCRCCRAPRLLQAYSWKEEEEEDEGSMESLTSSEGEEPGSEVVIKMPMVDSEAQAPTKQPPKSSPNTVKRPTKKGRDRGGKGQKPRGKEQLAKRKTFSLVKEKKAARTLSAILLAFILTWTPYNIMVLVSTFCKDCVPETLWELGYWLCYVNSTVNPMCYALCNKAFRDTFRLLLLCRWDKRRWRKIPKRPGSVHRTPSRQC
Briefly: Muscarinic potency was evaluated at ganglionic Muscarinic acetylcholine receptor M1 mediating Tachycardia in the pithed rat (Increase in heart rate). Put shortly: as §3

Assay [16] concerns the target T1, Muscarinic acetylcholine receptor M2 (Homo sapiens). The assay can be described thus: Relative efficacy was evaluated on guinea pig heart (rate) at Muscarinic acetylcholine receptor M2. It is filed as functional. The note with it: Cavia porcellus; target entry is the homologue from another species. Put shortly: as §2
For assay [17], the species on record is Cavia porcellus. Briefly: Dissociation constant was evaluated on guinea pig heart (rate) at M2 muscarinic receptor. The gist of the method:
as §2

Regarding `C[C@H]1O[C@H](C[N+](C)(C)C)CC1(F)F`, the Intrinsic activity came to 0.98 in assay [1], 0.67 in assay [4] and 0.99 in [5]. In addition, the pD2 in assay [2] worked out at 3.95; in [3], 4.85; in assay [6], 5.77.
Take `C[C@@H]1O[C@H](C[N+](C)(C)C)C[C@H]1O` (racemic) [MUSCARINE]: the pD2 in [2] is 5.69; in assay [3], 7.1. Also, the “-Log Kd” value was 5.95 in the assay listed under Cavia porcellus [7] and 4.62 in the assay listed under Cavia porcellus [8]. Also, the Intrinsic activity in [5] came to 1.
On to `C[C@@H]1O[C@@H](C[N+](C)(C)C)CC1(F)F`, for which the Intrinsic activity was determined as 1 in assay [1], 1 in assay [4] and 0.97 in assay [5]. The pD2 in assay [2] amounted to 4.16; in [3], 5.33; in assay [6], 6.28.
With `C[C@@H]1O[C@H](C[N+](C)(C)C)CC1(F)F`, the “-Log Kd” value worked out at 4.37 in the assay filed under Cavia porcellus [9], 4.7 in the assay listed under Cavia porcellus [7], 4.4 in the assay listed under Cavia porcellus [8] and 3.39 in the assay listed under Cavia porcellus [17]. Moreover, the Intrinsic activity was 1 in assay [1], 0.83 in [4] and 0.99 in assay [5]. Moreover, the Relative efficacy in assay [10] is 0.6; in assay [12], 1.6; in [13], 0.9; in assay [16], 23. Also, the -Log ED50 in [11] is 6.58. For the same compound, the pD2 in assay [2] came out at 5.23; in assay [3] it was 5.8; in assay [6], 6.56. For the same compound, the values for the 50% effective dose (ED50) in [14] and in [15] were 0.14 mg/kg and 0.05 mg/kg, respectively.
With `C[C@@H]1O[C@H](C[N+](C)(C)C)C[C@H]1F`, the “-Log Kd” value in the assay filed under Cavia porcellus [9] came to 4.67; in the assay listed under Cavia porcellus [7] it was 5.72; in the assay filed under Cavia porcellus [8] it was 4.39; in the assay listed under Cavia porcellus [17], 5.77. Moreover, the Intrinsic activity in assay [1] came to 0.98; in assay [4], 0.88; in assay [5], 0.95. Besides, the Relative efficacy in [10] was found to be 1.5; in assay [12], 1.2; in [13] it was 3; in [16], 0.2. In assay [11], the -Log ED50 worked out at 6.87. The pD2 in assay [2] came out at 5.66; in assay [3], 7.36; in assay [6], 6.73. Also, the values for the median effective dose (ED50) in assay [14] and in assay [15] were 0.0235 mg/kg and 0.0045 mg/kg, respectively.
Take `C[C@H]1O[C@@H](C[N+](C)(C)C)CC1(F)F`: the “-Log Kd” value in the assay filed under Cavia porcellus [9] came out at 3.64; in the assay listed under Cavia porcellus [7], 4.47; in the assay filed under Cavia porcellus [8], 3.71; in the assay listed under Cavia porcellus [17], 3.48. The Intrinsic activity in [1] was found to be 0.97; in assay [4], 0.95; in assay [5] it was 0.98. Besides, the Relative efficacy came to 0.2 in assay [10], 1.3 in [12], 0.8 in assay [13] and 10 in assay [16]. The same compound registered a -Log ED50 in [11] of 6.31. Moreover, the pD2 worked out at 3.82 in assay [2], 5.53 in assay [3] and 5.76 in assay [6]. Moreover, the figures for the ED50 in [14] and in assay [15] were 0.274 mg/kg and 0.1 mg/kg, respectively.
